Measured values from ChEMBL document CHEMBL4819012, “Discovery of novel 2-aryl-3-sulfonamido-pyridines (HoAns) as microtubule polymerization inhibitors with potent antitumor activities” (Eur J Med Chem, 2021).
The source made the active and inactive calls. The rule behind the calls is not given here.

Key:
SW-620 [1] = assay: Antiproliferative activity against human SW-620 cells assessed as cell viability measured after 72 hrs by MTS method; type: functional, cell-based; conditions: SW-620, 72 h
Method in brief: (§1)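 Log-phase cells plated at 5×10^3–6×10^3 per well for 24 h, then given graded compound concentrations in fresh medium for 72 h, five replicate wells. Medium replaced with medium containing 10% MTS, 30 min or more at 37 °C in dark; OD 490 nm read. IC50 by nonlinear regression; mean ± SD of at least three experiments.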

SW480 = assay: Antiproliferative activity against human SW480 cells assessed as cell viability measured after 72 hrs by MTS method; type: functional, cell-based; conditions: SW480, 72 h; method in brief: as §1
PANC-1 [2] = assay: Antiproliferative activity against human PANC-1 cells assessed as cell viability measured after 72 hrs by MTS method; type: functional, cell-based; conditions: PANC-1, 72 h; method in brief: as §1
SGC-7901 = assay: Antiproliferative activity against human SGC-7901 cells assessed as cell viability measured after 72 hrs by MTS method; type: functional, cell-based; conditions: SGC-7901, 72 h; method in brief: as §1
Sus scrofa = species: Sus scrofa; assay: Inhibition of pig tubulin polymerization at 10 uM measured every minute for 60 mins by microplate reader method
Method in brief: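 Kit assay with porcine tubulin (>97% pure) at 4 mg/mL in PIPES 80 mM, MgCl2 2 mM, EGTA 0.5 mM, pH 6.9, with GTP. Compound at 10 μM final (from 100 μM working solution) preincubated 5 min at 37 °C in a prewarmed plate before cold tubulin mix is added. A340 read every minute for 60 min at 37 °C.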

RKO [3] = assay: Induction of cell cycle arrest in human RKO cells assessed as accumulation of cells in G2 phase at 0.5 uM measured after 24 hrs by PI staining based flow cytometry method (reference value: 10.79%); type: functional
RKO [4] = assay: Induction of cell cycle arrest in human RKO cells assessed as accumulation of cells in G2 phase at 1 uM measured after 24 hrs by PI staining based flow cytometry method (reference value: 10.79%); type: functional
SW-620 [5] = assay: Induction of cell cycle arrest in human SW-620 cells assessed as accumulation of cells in S phase at 0.5 uM measured after 24 hrs by PI staining based flow cytometry method (reference value: 46.12%); type: functional
SW-620 [6] = assay: Induction of cell cycle arrest in human SW-620 cells assessed as accumulation of cells in G1 phase at 1 uM measured after 24 hrs by PI staining based flow cytometry method (reference value: 40.06%); type: functional
SW-620 [7] = assay: Induction of cell cycle arrest in human SW-620 cells assessed as accumulation of cells in S phase at 1 uM measured after 24 hrs by PI staining based flow cytometry method (reference value: 46.12%); type: functional
PANC-1 [8] = assay: Induction of cell cycle arrest in human PANC-1 cells assessed as accumulation of cells in S phase at 1 uM measured after 24 hrs by PI staining based flow cytometry method (reference value: 65%); type: functional
RKO [9] = assay: Induction of cell cycle arrest in human RKO cells assessed as reduction in cdc2 expression at 0.5 to 1 uM measured after 24 hrs by western blot assay; type: functional, cell-based; conditions: dose 0.5-1 µM
Method in brief: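 RKO or SW620 cells (4×10^5–5×10^5 per well) exposed to 0.5 or 1 μM or DMSO for 24 h. Lysed in SDS loading buffer, boiled, run on 8–15% SDS-PAGE and moved to PVDF. Blocked in 5% milk, probed overnight at 4 °C with anti-Cdc2 or anti-cyclin B1 (1:1000), β-actin as reference. HRP secondary and ECL detection. Done at least three times.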

RKO [10] = assay: Induction of apoptosis in human RKO cells assessed as necrotic cells at 0.5 uM measured after 24 hrs by PI/Annexin V staining based flow cytometry assay (reference value: 0.01%); type: functional
RKO [11] = assay: Induction of apoptosis in human RKO cells assessed as late apoptotic cells at 1 uM measured after 24 hrs by PI/Annexin V staining based flow cytometry assay (reference value: 0.81%); type: functional
RKO [12] = assay: Induction of apoptosis in human RKO cells assessed as necrotic cells at 1 uM measured after 24 hrs by PI/Annexin V staining based flow cytometry assay (reference value: 0.01%); type: functional
SW-620 [13] = assay: Induction of apoptosis in human SW-620 cells assessed as viable cells at 0.5 uM measured after 24 hrs by PI/Annexin V staining based flow cytometry assay (reference value: 93.89%); type: functional; conditions: read-out: Activity
SW-620 [14] = assay: Induction of apoptosis in human SW-620 cells assessed as early apoptotic cells at 1 uM measured after 24 hrs by PI/Annexin V staining based flow cytometry assay (reference value: 2.41%); type: functional
SW-620 [15] = assay: Induction of apoptosis in human SW-620 cells assessed as late apoptotic cells at 1 uM measured after 24 hrs by PI/Annexin V staining based flow cytometry assay (reference value: 3.66%); type: functional
SW-620 [16] = assay: Induction of apoptosis in human SW-620 cells assessed as necrotic cells at 1 uM measured after 24 hrs by PI/Annexin V staining based flow cytometry assay (reference value: 0.03%); type: functional
SW-620 [17] = assay: Induction of apoptosis in human SW-620 cells assessed as increase in Bax expression at 0.5 to 1 uM measured after 24 hrs by western blot assay; type: functional, cell-based; conditions: dose 0.5-1 µM
Method in brief: (§2)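 RKO or SW620 cells at 4×10^5–5×10^5 per well treated with 0.5 and 1 µM for 24 h; lysed in SDS loading buffer, boiled, SDS-PAGE, PVDF transfer; probed with anti-Bax or anti-cleaved PARP (1:1000) overnight at 4 °C, HRP secondary, ECL detection; β-actin control.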

SW-620 [18] = assay: Induction of apoptosis in human SW-620 cells assessed as increase in cleaved PARP levels at 0.5 to 1 uM measured after 24 hrs by western blot assay; type: functional, cell-based; conditions: dose 0.5-1 µM; method in brief: as §2
SW-620 [19] = assay: Induction of apoptosis in human SW-620 cells assessed as increase in ROS levels at 0.5 uM measured after 24 hrs by DCFH-DA staining based flow cytometry method relative to control; type: functional
Method in brief: (§3)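 Cells at 5×10^5 per well exposed to 0.25 or 0.5 µM for 24 h, then loaded with 5 µM DCFH-DA in serum-free medium 30 min at 37 °C; washed, harvested, read by flow cytometry (ex 488/em 525 nm). ROS given as ratio of treated to control; at least three experiments.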

RKO [20] = assay: Induction of apoptosis in human RKO cells assessed as increase in ROS levels at 0.25 uM measured after 24 hrs by DCFH-DA staining based flow cytometry method relative to control; type: functional; method in brief: as §3
HUVEC = assay: Anti-vascular activity against human HUVEC cells assessed as inhibition of cell migration at 0.5 to 1 uM measured after 24 hrs by cell migration assay; type: functional, cell-based; conditions: dose 0.5-1 µM
[21] = Toxicity against Athymic nude mouse xenografted with SW-620 cells assessed as toxicity in liver at 25 mg/kg per two days, po measured after 20 days by H and E staining method; type: organism-based; conditions: in vivo, 480 h, time 20 day
Method in brief: (§4)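 At the end of the 20-day oral SW620 xenograft study (25 mg/kg every 2 days, n = 6), heart, liver, spleen, lung and kidney were fixed in 4% paraformaldehyde and embedded in paraffin. 4 μm sections stained with Mayer hematoxylin 5 min and eosin-phloxine 2 min, then examined by light microscopy.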

[22] = Toxicity against Athymic nude mouse xenografted with SW-620 cells assessed as toxicity in spleen at 25 mg/kg per two days, po measured after 20 days by H and E staining method; type: organism-based; conditions: in vivo, 480 h, time 20 day; method in brief: as §4

| SMILES | IC50 (SW-620 [1]) [nM] | IC50 (SW480) [nM] | IC50 (PANC-1 [2]) [nM] | IC50 (SGC-7901) [nM] | inhibition (Sus scrofa) | Activity (RKO [4]) [%] | Activity (SW-620 [6]) [%] | Activity (SW-620 [7]) [%] | Activity (PANC-1 [8]) [%] | Activity (RKO [11]) [%] | Activity (RKO [12]) [%] | Activity (SW-620 [14]) [%] | Activity (SW-620 [15]) [%] | Activity (SW-620 [16]) [%] | Activity (SW-620 [17]) | Activity (SW-620 [18]) | fold change (FC) (SW-620 [19]) | also measured |
| --- | --- | --- | --- | --- | --- | --- | --- | --- | --- | --- | --- | --- | --- | --- | --- | --- | --- | --- |
| COc1ccc(S(=O)(=O)Nc2cccnc2-c2ccc(C#N)c(F)c2)cc1 | 673 | 338 | 729 | 617 | Active | 47.76 | 8.05 | 15.67 | 40.54 | 1.52 | 0.17 | 10.09 | 4.26 | 0.09 | Active | Active | 1.5 | Activity (RKO [3]): 16.65%; Activity (SW-620 [5]): 42.53%; Activity (RKO [9]): Active; Activity (RKO [10]): 0.03%; viability at 0.5 µM (SW-620 [13]): 90.2%; fold change (FC) (RKO [20]): 1.5; Activity (HUVEC): Dose-Dependent Effect; Activity [21]: Non-Toxic; Activity [22]: Non-Toxic |
| COc1ccc(S(=O)(=O)Nc2cccnc2Nc2ccc(O)cc2)cc1 [ABT-751] | 2790 | 3420 | 837 | 738 | Active | 52.8 | 37.86 | 44.45 | 33.13 | 1.31 | 0.1 | 8.35 | 4.322 | 0.07 | Active | Active | 1.8 | – |
